Ends that are not written are not given here.
Assays:
rat erythrocytes = experiment: Hemolysis assay; type: cell-based, Sprague-Dawley rats; conditions: for concentration inducing hemolysis relative to MICs: hemolytic concentration / MIC
Procedure, shortened: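 Sprague-Dawley rat blood was drawn from the abdominal aorta into heparin. RBCs were centrifuged, washed and made up as a 10% suspension in saline. Peptides, twofold-diluted in saline, were incubated with the RBCs at 37°C for 1 h, then spun 10 min, and supernatant A540 was read. Controls were saline (0%) and 1% Triton X-100 (100%). Hemolysis % = (Am − An)/(Ap − An) × 100.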

mammalian cells = experiment: Cytotoxicity assay; type: cell-based, human; conditions: for cytotoxicity: in words, MTT, HaCaTs and HUVECs, 24 h; for concentration inducing cytotoxicity relative to MICs: cytotoxic concentration / MIC
Procedure, shortened: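 HUVECs and HaCaTs in log phase were trypsinised, adjusted to 5 × 10^4 cells/ml, seeded and left to adhere overnight. Cells were exposed to a range of peptide concentrations (peptides in sterile water) for 24 h at 37°C, 5% CO2, with untreated wells as controls. MTT (5 mg/ml stock) was added for 4 h, the supernatant was removed, formazan was dissolved in DMSO, and A490 was read.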

[1] = system: six strains of pathogenic fungi and five strains of pathogenic bacteria; experiment: MIC determination, whole panel of fungi and bacteria; type: cell-based; conditions: in words
A. baumannii GD003 = experiment: Drug resistance development, serial passage; type: cell-based, Acinetobacter baumannii; conditions: A. baumannii GD003, serial passage at sub-MIC for 30 days, 96-well plates
Procedure, shortened: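 A. baumannii GD003 was activated in liquid culture and grown 12 h. It was diluted to 5 × 10^5 cells/ml in MHB and tested by broth microdilution in 96-well plates (37°C, 24 h; MIC = lowest concentration with no visible growth). Cells from the half-MIC well were carried into the next round and the MIC was re-measured, repeating over 30 days.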

A. baumannii = experiment: Murine lung infection; type: in vivo, BALB/c mice; conditions: 40 mg/kg intravenously for three consecutive days

Sequence: GIWDMIRKVRTVIRKAKQIKTFINGKGVQ [AMP-11]
- hemolytic activity (rat erythrocytes; in words, 10% rat RBC, 37°C, 1 h (Fig. 3A)): potent hemolytic activity
- cytotoxicity (mammalian cells): moderate cytotoxicity

Sequence: VTFVRLAGVASAVKTKAG [peptide 26]
- antimicrobial activity [1]: lacks antimicrobial activity

Sequence: WFHFFQRGSYNGI [AMP-29]
- concentration with hemolytic activity (rat erythrocytes; 10% rat RBC, 37°C, 1 h): 50 µM
- concentration inducing hemolysis relative to MICs (rat erythrocytes): 4 fold
- concentration inducing cytotoxicity relative to MICs (mammalian cells): > 32 fold
- cytotoxicity (mammalian cells): low cytotoxicity

Sequence: WLGSKIKAAKMKVGMWGAVGLRHN [AMP-24]
- concentration inducing hemolysis relative to MICs (rat erythrocytes): at least 32 fold
- concentration inducing cytotoxicity relative to MICs (mammalian cells): at least 32 fold
- cytotoxicity (mammalian cells): low cytotoxicity
- MIC after 30 passages of induced resistance (A. baumannii GD003): 12.5 µM
- H&E staining of off-target tissues (heart, liver, kidney) (A. baumannii): no obvious immune cell infiltrations were observed

Reference: article PMC11797553 (Science Advances, 2025)
